Tested on: Hepatitis C virus
Experiment: Antiviral activity against HCV genotype 1b infected in human Huh7 cells incubated for 96 hrs by luciferase assay
Type: functional, organism-based, Hepacivirus hominis
Conditions: Huh-7, 96 h
In short: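 Con1 (GT-1b) luciferase reporter replicon carrying the H77 (GT-1a) NS3 protease region, either WT or with A156T or D168A introduced by megaprimer mutagenesis. Cured Huh7 cells grown in DMEM with 10% heat-inactivated FBS and 0.1 mM non-essential amino acids. Cells electroporated with replicon RNA and kept with serially diluted inhibitor.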

Structure (SMILES)	EC50 [nM]
COc1ccc2nc(C)c(O[C@@H]3C[C@H]4C(=O)N[C@]5(C(=O)NS(=O)(=O)C6(C)CC6)C[C@H]5/C=C/CCCCC[C@H](NC(=O)OC5C[C@@H]6C[C@@H]6C5)C(=O)N4C3)nc2c1 (some centres not stated)	0.1
COc1ccc2nc(O[C@@H]3C[C@H]4C(=O)N[C@]5(C(=O)NS(=O)(=O)C6(C)CC6)C[C@H]5/C=C/CCCCC[C@H](NC(=O)O[C@@H](C)C(C)C)C(=O)N4C3)c(C(F)(F)F)nc2c1	0.9
COc1ccc2nc(C)c(O[C@@H]3C[C@H]4C(=O)N[C@]5(C(=O)NS(=O)(=O)C6(C)CC6)C[C@H]5/C=C/CCCCC[C@H](NC(=O)OC(C)(C)C(F)(F)F)C(=O)N4C3)nc2c1	0.8

Biological target: T1, Hepatitis C virus serine protease, NS3/NS4A (Hepatitis C virus, UniProt A3EZI9+D2K2A8)
Experiment: Inhibition of HCV GT-1a NS3/4a protease using Ac-DE-D(Edans)-EE-Abu-c-[COO]-AS-K(Dabcy1)-NH2 preincubated for 1 hr followed by substrate addition
Type: protein complex, Hepatitis C virus subtype 1a
Conditions: not given

Structure (SMILES)	Ki [nM]
COc1ccc2nc(C)c(O[C@@H]3C[C@H]4C(=O)N[C@]5(C(=O)NS(=O)(=O)C6(C)CC6)C[C@H]5/C=C/CCCCC[C@H](NC(=O)OC5C[C@@H]6C[C@@H]6C5)C(=O)N4C3)nc2c1 (some centres not stated)	0.5
COc1ccc2nc(O[C@@H]3C[C@H]4C(=O)N[C@]5(C(=O)NS(=O)(=O)C6(C)CC6)C[C@H]5/C=C/CCCCC[C@H](NC(=O)O[C@@H](C)C(C)C)C(=O)N4C3)c(C(F)(F)F)nc2c1	6.1
COc1ccc2nc(C)c(O[C@@H]3C[C@H]4C(=O)N[C@]5(C(=O)NS(=O)(=O)C6(C)CC6)C[C@H]5/C=C/CCCCC[C@H](NC(=O)OC(C)(C)C(F)(F)F)C(=O)N4C3)nc2c1	2.6

Tested on: Hepatitis C virus
Experiment: Antiviral activity against HCV genotype 1b harboring A156T mutant infected in human Huh7 cells incubated for 96 hrs by luciferase assay
Type: functional, organism-based, Hepacivirus hominis
Conditions: subtype 1b, Huh-7, 96 h
In short: (§1)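 Con1 (GT-1b) luciferase reporter replicon carrying the H77 (GT-1a) NS3 protease region, with the mutation introduced by megaprimer site-directed mutagenesis. Cured Huh7 cells were grown in DMEM with 10% heat-inactivated FBS and 0.1 mM non-essential amino acids, electroporated with replicon RNA transcripts, and kept with serially diluted inhibitor. EC50 was taken directly from the inhibition curves.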

Structure (SMILES)	EC50 [nM]
COc1ccc2nc(C)c(O[C@@H]3C[C@H]4C(=O)N[C@]5(C(=O)NS(=O)(=O)C6(C)CC6)C[C@H]5/C=C/CCCCC[C@H](NC(=O)OC5C[C@@H]6C[C@@H]6C5)C(=O)N4C3)nc2c1 (some centres not stated)	5.3
COc1ccc2nc(O[C@@H]3C[C@H]4C(=O)N[C@]5(C(=O)NS(=O)(=O)C6(C)CC6)C[C@H]5/C=C/CCCCC[C@H](NC(=O)O[C@@H](C)C(C)C)C(=O)N4C3)c(C(F)(F)F)nc2c1	8.7
COc1ccc2nc(C)c(O[C@@H]3C[C@H]4C(=O)N[C@]5(C(=O)NS(=O)(=O)C6(C)CC6)C[C@H]5/C=C/CCCCC[C@H](NC(=O)OC(C)(C)C(F)(F)F)C(=O)N4C3)nc2c1	3.3

Tested on: Hepatitis C virus
Experiment: Antiviral activity against HCV genotype 3a infected in human Huh7.5 cells incubated for 72 hrs by luciferase assay
Type: functional, organism-based, Hepacivirus hominis
Conditions: subtype 3a, Huh7.5, 72 h
In short: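 Huh7.5 cells stably harboring the GT-3a replicon S52/SG-Feo SHI, seeded at 8,000 cells/well. Cells lysed in 1X Passive Lysis Buffer and luciferase activity measured. EC50 taken from drug inhibition curves.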

Structure (SMILES)	EC50 [nM]
COc1ccc2nc(C)c(O[C@@H]3C[C@H]4C(=O)N[C@]5(C(=O)NS(=O)(=O)C6(C)CC6)C[C@H]5/C=C/CCCCC[C@H](NC(=O)OC5C[C@@H]6C[C@@H]6C5)C(=O)N4C3)nc2c1 (some centres not stated)	900
COc1ccc2nc(O[C@@H]3C[C@H]4C(=O)N[C@]5(C(=O)NS(=O)(=O)C6(C)CC6)C[C@H]5/C=C/CCCCC[C@H](NC(=O)O[C@@H](C)C(C)C)C(=O)N4C3)c(C(F)(F)F)nc2c1	1500
COc1ccc2nc(C)c(O[C@@H]3C[C@H]4C(=O)N[C@]5(C(=O)NS(=O)(=O)C6(C)CC6)C[C@H]5/C=C/CCCCC[C@H](NC(=O)OC(C)(C)C(F)(F)F)C(=O)N4C3)nc2c1	160

Biological target: T1, Hepatitis C virus serine protease, NS3/NS4A
Experiment: Inhibition of HCV GT-3a NS3/4a protease using Ac-DE-D(Edans)-EE-Abu-c-[COO]-AS-K(Dabcy1)-NH2 preincubated for 1 hr followed by substrate addition
Type: protein-complex assay, Hepatitis C virus subtype 3a
Conditions: not given

Structure (SMILES)	Ki [nM]
COc1ccc2nc(C)c(O[C@@H]3C[C@H]4C(=O)N[C@]5(C(=O)NS(=O)(=O)C6(C)CC6)C[C@H]5/C=C/CCCCC[C@H](NC(=O)OC5C[C@@H]6C[C@@H]6C5)C(=O)N4C3)nc2c1 (some centres not stated)	39
COc1ccc2nc(O[C@@H]3C[C@H]4C(=O)N[C@]5(C(=O)NS(=O)(=O)C6(C)CC6)C[C@H]5/C=C/CCCCC[C@H](NC(=O)O[C@@H](C)C(C)C)C(=O)N4C3)c(C(F)(F)F)nc2c1	447
COc1ccc2nc(C)c(O[C@@H]3C[C@H]4C(=O)N[C@]5(C(=O)NS(=O)(=O)C6(C)CC6)C[C@H]5/C=C/CCCCC[C@H](NC(=O)OC(C)(C)C(F)(F)F)C(=O)N4C3)nc2c1	66

Tested on: Hepatitis C virus
Experiment: Antiviral activity against HCV genotype 1b harboring D168A mutant infected in human Huh7 cells incubated for 96 hrs by luciferase assay
Type: functional, organism-based, Hepacivirus hominis
Conditions: subtype 1b, Huh-7, 96 h
In short: as §1

Structure (SMILES)	EC50 [nM]
COc1ccc2nc(C)c(O[C@@H]3C[C@H]4C(=O)N[C@]5(C(=O)NS(=O)(=O)C6(C)CC6)C[C@H]5/C=C/CCCCC[C@H](NC(=O)OC5C[C@@H]6C[C@@H]6C5)C(=O)N4C3)nc2c1 (some centres not stated)	0.5
COc1ccc2nc(O[C@@H]3C[C@H]4C(=O)N[C@]5(C(=O)NS(=O)(=O)C6(C)CC6)C[C@H]5/C=C/CCCCC[C@H](NC(=O)O[C@@H](C)C(C)C)C(=O)N4C3)c(C(F)(F)F)nc2c1	3.1

Reference: ChEMBL document CHEMBL4828740, “Discovery of Quinoxaline-Based P1-P3 Macrocyclic NS3/4A Protease Inhibitors with Potent Activity against Drug-Resistant Hepatitis C Virus Variants” (J Med Chem, 2021)
